Source: ChEMBL document CHEMBL1156222, “Tetrahydropyridine derivatives with inhibitory activity on the production of proinflammatory cytokines: part 2” (Bioorg Med Chem Lett, 2010)

Experiments:
[1] = test system: Blood; assay: Antiinflammatory activity in human whole blood assessed as inhibition of LPS-induced TNFalpha production after 6 hrs; assay type: functional, tissue-based
In short: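 Human whole blood was stimulated with LPS, and TNFα production was measured. % inhibition was plotted against log test concentration, and IC50 came from a least-squares linear regression. 95% confidence intervals were calculated by Fieller's theorem. Values are mean and S.D. of three to four determinations.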

[2] = test system: Mus musculus; assay: Antiinflammatory activity in po dosed mouse assessed as inhibition of LPS-induced TNFalpha production administered 30 mins before LPS challenge measured after 1 hr by ELISA; assay type: functional; conditions: read-out: ID50 (the source's name)
In short: (§1)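 LPS-induced TNFα production was measured in mice, with N = 5. Activity is reported either as ID50 or as % inhibition at a single 20 mg/kg dose.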

[3] = test system: Blood; assay: Antiinflammatory activity in human whole blood assessed as inhibition of LPS-induced TNFalpha production at 10 uM after 6 hrs; assay type: functional
In short: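 Human whole blood was stimulated with LPS, and inhibition of TNFα production was measured at a single test concentration of 10 μM. Values are mean and S.D. of three to four determinations.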

[4] = organism: Mus musculus; assay: Selectivity ratio of compound ID50 to 4-(2-(4-fluorophenyl)-4-(1,2,3,6-tetrahydropyridin-4-yl)-1H-pyrrol-3-yl)pyridine ID50 for antiinflammatory activity in mouse; assay type: functional
[5] = test system: Mus musculus; assay: Antiinflammatory activity in mouse assessed as inhibition of LPS-induced TNFalpha production at 20 mg/kg, po administered 30 mins before LPS challenge measured after 1 hr by ELISA; assay type: functional; in short: as §1

Row | Structure (SMILES) | IC50 [1] | ED50 [2] | inhibition at 10 µM [3] | Ratio [4] | inhibition in vivo at 20 mg/kg [5]
1 | CC(C)(C)N1CC=C(c2c[nH]c(-c3ccc(F)cc3)c2-c2ccncc2)CC1 | > 10000 nM |  |  |  | 
2 | CC1CC(c2c[nH]c(-c3ccc(F)cc3)c2-c2ccncc2)=CCN1C (configuration not stated) | 1280 nM | 2.73 mg/kg |  |  | 
3 | C=CCC1C=C(c2c[nH]c(-c3ccc(F)cc3)c2-c2ccncc2)CCN1C (configuration not stated) |  |  | 48.7% |  | 
4 | CN1CCC(c2c[nH]c(-c3ccc(F)cc3)c2-c2ccncc2)=CC1Cc1ccccc1 (configuration not stated) |  |  | 30.8% |  | 
5 | CC1C=C(c2c[nH]c(-c3ccc(F)cc3)c2-c2ccncc2)CCN1 (configuration not stated) | 710 nM | 2.29 mg/kg |  |  | 
6 | CCN1CCC(c2c[nH]c(-c3ccc(F)cc3)c2-c2ccncc2)=CC1C (configuration not stated) | 1610 nM | 5.28 mg/kg |  |  | 
7 | CN1C(C)(C)C=C(c2c[nH]c(-c3ccc(F)cc3)c2-c2ccncc2)CC1(C)C | 8440 nM | 7.27 mg/kg |  |  | 
8 | CCCN1CCC(c2c[nH]c(-c3ccc(F)cc3)c2-c2ccncc2)=CC1C (configuration not stated) | 440 nM | 2.79 mg/kg |  |  | 
9 | CC(C)N1CC=C(c2c[nH]c(-c3ccc(F)cc3)c2-c2ccncc2)CC1 | 980 nM | 6.18 mg/kg |  |  | 
10 | CCCN1CC=C(c2c[nH]c(-c3ccc(F)cc3)c2-c2ccncc2)CC1 | 520 nM | 6.75 mg/kg |  |  | 
11 | CN1CC=C(c2c[nH]c(-c3ccc(F)cc3)c2-c2ccncc2)CC1 | 3960 nM | 2.89 mg/kg |  | >2 | 
12 | CCN1CC=C(c2c[nH]c(-c3ccc(F)cc3)c2-c2ccncc2)CC1 | 1210 nM | 6.67 mg/kg |  |  | 
13 | CC1C=C(c2c[nH]c(-c3ccc(F)cc3)c2-c2ccncc2)CCN1C (configuration not stated) | 630 nM | 1.42 mg/kg |  |  | 
14 | CCCCCCCCN1CC=C(c2c[nH]c(-c3ccc(F)cc3)c2-c2ccncc2)CC1 | 1380 nM |  |  |  | 45%
15 | Fc1ccc(-c2[nH]cc(C3=CCN(Cc4ccccc4)CC3)c2-c2ccncc2)cc1 | > 30000 nM |  |  |  | 
